# “And” between values parts separate entries of the source, which are not always exact repeats. Identical values can stand only once. “Also recorded” adds a separate entry of the source.
# What was measured:
# [1] = test system: human imidazoline receptors (I1, I2); conditions: cited from earlier work
# AgDI from E. faecalis = conditions: substrate, cited from earlier work
# [2] = biological target: T1, E. coli agmatinase (EcAGM) (Escherichia coli, UniProt P60651); experiment: E. coli agmatinase; type: biochemical; conditions: for Ki: EcAGM, competitive inhibition, pH 7.5, 100 mM HEPES, 2 mM MnCl2, substrate agmatine
# T1 sequence (P60651 1-306): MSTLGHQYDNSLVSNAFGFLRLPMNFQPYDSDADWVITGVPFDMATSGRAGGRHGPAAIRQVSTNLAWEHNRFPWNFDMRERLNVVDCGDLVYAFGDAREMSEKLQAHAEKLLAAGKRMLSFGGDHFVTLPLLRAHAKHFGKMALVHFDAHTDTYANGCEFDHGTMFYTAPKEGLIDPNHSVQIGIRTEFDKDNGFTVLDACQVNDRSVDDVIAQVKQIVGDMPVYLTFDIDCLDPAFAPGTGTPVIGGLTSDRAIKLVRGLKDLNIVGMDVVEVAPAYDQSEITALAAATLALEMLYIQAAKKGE
# [3] = test system: E. faecalis agmatine deiminase (AgDI); experiment: Agmatine deiminase activity, GDH coupled enzyme assay; type: biochemical, Enterococcus faecalis; conditions: pH 7.5
# In short: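 His-tagged, codon-optimized E. faecalis AgDI was expressed in E. coli (LB without added metal, 1 mM IPTG, 16°C, 20 h) and purified by Ni-affinity chromatography. Agmatine-initiated ammonia release was coupled to GDH (2.5 U/mL) with 5 mM 2-oxoglutarate, 0.3 mM NADH and 0.8 mM ADP in HEPES-NaOH pH 7.5. Initial rates came from continuous A340 (ε 6220 M⁻¹cm⁻¹, 0.56 cm path).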
# [4] = biological target: C. butyricum agmatinase (CbAGM) (Clostridium butyricum, UniProt C4IHF6); type: biochemical; conditions: 5000 µM
# [5] = test system: EcAGM, CbAGM, GpuA, AGMAT, ARG1 and ARG2; experiment: HPLC analysis for metformin transformation by purified enzymes; type: in vitro ADME; conditions: 1 mM metformin, 10 μg purified enzyme, 20 mM CHES pH 9, overnight
# In short: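 His-tagged enzymes were expressed in E. coli BL21(DE3) and purified by Ni-affinity IMAC. ARG2 and AGMAT were mitochondrial-signal truncations (ARG2 Δ1-24/Δ331-354, AGMAT Δ1-35). Metformin was incubated with each enzyme, then analysed by reversed-phase C18 HPLC with an isocratic mobile phase of 75:25 (v/v) acetonitrile:10 mM potassium phosphate pH 6.6, which separates guanylurea from metformin.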
# [6] = cited from earlier work
# [7] = 1000–2000 mg daily; cited from earlier work
# type 2 diabetes patients = conditions: cited from earlier work
# [8] = biological target: serine hydroxymethyltransferase 2; conditions: read-out: Ki, serine hydroxymethyltransferase 2; mixed inhibition; cited from earlier work
# human PEN2 protein = conditions: cited from earlier work
# complex IV = conditions: cited from earlier work
# Chain of C. butyricum agmatinase (CbAGM) (C4IHF6 1-283): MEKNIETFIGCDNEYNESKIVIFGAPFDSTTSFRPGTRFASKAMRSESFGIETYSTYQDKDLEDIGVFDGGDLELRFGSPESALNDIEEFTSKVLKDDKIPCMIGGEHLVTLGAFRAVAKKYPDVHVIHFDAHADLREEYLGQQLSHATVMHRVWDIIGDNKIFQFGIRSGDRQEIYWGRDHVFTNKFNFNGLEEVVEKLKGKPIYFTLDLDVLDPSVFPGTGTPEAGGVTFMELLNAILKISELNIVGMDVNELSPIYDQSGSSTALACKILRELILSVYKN
smiles,measurement,setting,value
NCCCCN=C(N)N [agmatine],"binding and agonism at human imidazoline receptors (I1, I2)",[1],micromolar range
same,Km,"AgDI from E. faecalis; read-out: KM, AgDI from E. faecalis",35 µM
same,"kcat, AgDI from E. faecalis",AgDI from E. faecalis,840 s⁻¹
CCCCNC(=N)NC(=N)N [buformin],Ki,[2],100 µM
CC(C)=CCN=C(N)N [galegine],Ki,[2],7 µM
same,inhibition of agmatine deiminase (AgDI),[3]; 5 mM galegine,not inhibited
CN(C)C(=N)N=C(N)N [metformin],predicted reduction in the maximum velocity of EcAGM-like enzymes,"[2]; 5 mM metformin, 20 μM agmatine, steady state Michaelis-Menten model",83%
same,Ki,[2],1100 µM and 1000 µM and ~1000 µM
same,predicted reduction in the maximum velocity of CbAGM-like enzymes,[4],27%
same,inhibition of agmatine deiminase (AgDI),[3]; 50 mM metformin,not inhibited
same,inhibition of agmatine deiminase (AgDI),"[3]; 50 mM metformin, listed as Metformin",does not inhibit
same,transformation of metformin by ureohydrolase homologs,[5],No metabolism; also recorded: No transformation
same,concentration of metformin in the human gut,[6],1000 to 10000 µM
same,fraction excreted into wastewater,[7],> 80%
same,effectiveness of intravenous administration in type 2 diabetes patients,type 2 diabetes patients,little or no effectiveness
same,Ki,[8],13000 µM
same,"binding constant, human PEN2 protein",human PEN2 protein,micromolar range
same,"inhibitory concentration, mitochondrial respiration proteins like complex IV",complex IV,hundreds of micromolar
[H]/N=C(/N)N/C(=N/[H])NCCc1ccccc1 [phenformin],Ki,[2],600 µM

# — article PMC10839685 (iScience, 2024)
